Assay outcomes from PubChem.
APP 5'UTR act – activators of APP 5'UTR luciferase reporter, primary screen, SH-SY5Y cells; SH-SY5Y APP 5'UTR luciferase reporter, luminescence; zero percent = DMSO vehicle wells; activation, % at 2 µM; actives 1% (n = 190,000);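 active = activation above a set limit, based on mean plus 3 SD of controls, cut at about 140% in these data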
STAT3 act-1 – IL-6 driven STAT3 reporter potentiators, primary screen, U3A cells, luciferase, luminescence, MLSCN library; IL-6 STAT3-luciferase reporter; 100% = signal with IL-6 EC80 alone; activation (% of control), % at 5.6 µM; actives 0.91% (n = 190,000); AID 871, 2007;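 active = activation above the screen-wide mean of compound activation plus 3 SD, cut at about 130% in these data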;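 also: 0% = background luminescence of wells with medium and substrate only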
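Material: human STAT1-deficient U3A cells with stable STAT3-luciferase reporter / Probe or stimulus: IL-6 stimulus at 33 ng/mL final / Schedule: 1 h compound pre-exposure, 6 h IL-6 stimulation, 37 °C / Technique: luminescence / Read-out basis: percent of IL-6-only median luminescence / Control set: IL-6-only high control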
STAT1 inh – STAT1 signaling inhibitors, primary screen, cell-based, HTS, luciferase reporter. AID 920, 2007. inhibition, % at 5.5 µM. actives 0.35% (n = 200,000). NIH 3T3 STAT1-luciferase reporter, IFN-gamma, luminescence;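 active = inhibition above a set limit, the mean inhibition across all tested compounds plus 3 SD, cut at about 34% in these data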;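 also: 0% = IFN-gamma with DMSO and 100% = IFN-gamma with 300 µM nifuroxazide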
STAT3 inh – IL-6 driven STAT3 reporter inhibitors, primary screen, U3A cells, luciferase, luminescence, MLSCN library; IL-6 STAT3-luciferase reporter; host cell line lacks STAT1; inhibition, % at 5.5 µM; actives 0.89% (n = 190,000);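 active = inhibition above the mean inhibition across all screened compounds plus 3 SD, cut at about 44% in these data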;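 also: 0% = DMSO only wells and 100% = 100 µM nifuroxazide control wells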
STAT1 act-1 – STAT1 signaling activators, primary screen, cell-based, HTS, luciferase reporter. activation (% of control), % at 5.5 µM. actives 2.6% (n = 200,000). NIH 3T3 STAT1-luciferase reporter, IFN-gamma, luminescence; 100% = IFN-gamma alone, no compound;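 active = activation above the screen-wide mean activation plus 3 SD, cut at about 130% in these data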;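 also: raw ratio to IFN-gamma control signal so 100% means no change and 0% no light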
NF-kB neuron act – activators of NF-kB expression in neurons, primary screen, cell-based, HTS; human neuronal cells, NF-kB reporter expression; hits give high values; fold change at 12.5 µM; actives 1.6% (n = 190,000); in the data active = fold change above about 3.3
STAT3 act-2 – STAT3 reporter potentiators, retest of hits, confirmation, U3A cells, luciferase, luminescence; potentiation (% of control), % at 5.7 µM; AID 1267, 2008; actives 64% (n = 1,200); shares compounds with STAT3 act-1; IL-6 potentiation; U3A cells lack STAT1; 100 means same as IL-6 alone;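 active = percent activation of the STAT3 luciferase reporter above a set limit taken from the earlier primary screen, cut at about 130% in these data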;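 also: 0% = background signal of medium plus substrate and 100% = median of IL-6 with DMSO wells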
NFkB act 2 – NF-kB reporter activators in human cells, counter-screen for STAT3 activator project. activation (% of control), % at 5.7 µM. shares compounds with STAT3 act-1. NF-kappaB reporter activation. actives 11% (n = 1,200). AID 1309, 2008; in the data active = activation above about 120%;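 also: reporter induced by TNF-alpha stimulation; 100% = median of stimulated DMSO wells and 0% = no signal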
STAT1 act-2 – STAT1 reporter activators, IFN-gamma induced, counter-screen for STAT3 activator project, cell-based, NIH 3T3, luciferase luminescence; shares compounds with STAT3 act-1; NIH 3T3 STAT1-luciferase reporter; activation (% of control), % at 5.7 µM; actives 13% (n = 1,200); AID 1318, 2008;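 active = activation above the solvent-only control well mean plus 3 SD, set per screening run, cut at about 120% in these data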;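 also: 100% = IFN-gamma with DMSO median signal so 100% means no change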
The depositor's hits bear a star; / = not tested or not shown. A selection: hits, their analogues and other compounds. The true share with any hit is near 4.9%.

SMILES	APP 5'UTR act	STAT3 act-1	STAT1 inh	STAT3 inh	STAT1 act-1	NF-kB neuron act	STAT3 act-2	NFkB act 2	STAT1 act-2
CC1=CC(C2CC(=O)N(c3ccc(C)cc3)C2=O)CC2C(=O)N(c3ccc(C)cc3)C(=O)C12 (stereo not drawn)	-8.8	94.3	9.3	8.9	89.7	1.1	/	/	/
CC1CCCCN1Cc1c(O)ccc2c(=O)c(-c3nc4ccccc4s3)c(N)oc12 (stereo not drawn)	-13.0	97.0	-7.1	3.8	106.3	1.03	/	/	/
c1ccc2c(-c3nc4ncccc4o3)cccc2c1	-0.6	140.8*	-2.9	-42.9	102.6	1.05	123.6	108.7	109.9
CCOC(=O)Cc1cc(-c2ccccc2)nc2ccc3ccccc3c12	7.8	136.0*	-5.5	-39.2	104.9	0.9	124.3	114.4	105.1
CC(=O)Oc1cccc(N2C(=O)c3ccc(C(=O)O)cc3C2=O)c1	0.1	93.2	-5.6	10.3	105.1	1.02	/	/	/
COc1ccc(-c2nsc(SCC(=O)NCC3CCCO3)n2)cc1 (stereo not drawn)	19.8	97.3	-9.7	7.8	109.0	1.41	/	/	/
Cc1cc2ccc(C)c(C)c2nc1SCC(=O)c1cccs1	-1.9	159.9*	21.0	-66.2	81.1	0.71	134.1*	99.6	91.0
COc1ccc(N/N=C(/C#N)S(=O)(=O)C(C)(C)C)cc1	-37.2	100.4	3.0	3.5	96.8	1.19	/	/	/
Cc1ccc2nc(SCc3nnc(-c4ccccc4Br)o3)[nH]c2c1	16.0	139.6*	-1.5	-45.4	101.3	2.96	123.5	100.4	99.5
O=C(OCc1nc2ccccc2s1)c1ccccc1O	26.1	110.6	-14.9	-6.1	113.6	2.23	/	/	/
CC(C)N(N=Nc1ccc([N+](=O)[O-])cc1)C(C)C	10.0	94.5	14.4	11.3	86.9	0.88	/	/	/
COc1nc2c(C)cccc2cc1-c1noc(-c2ccco2)n1	7.3	163.3*	9.4	-69.7	91.3	1.19	143.6*	108.6	98.7
O=C(O)c1cnc(-c2ccccc2)nc1Sc1ccc(Cl)cc1Cl	-3.2	108.2	-1.1	-7.3	101.0	1.04	/	/	/
COc1ccc(C(=O)c2cc([N+](=O)[O-])ccc2N2CCOCC2)cc1	-92.8	163.3*	-20.1	-74.4	118.2	3.37*	125.0	171.7*	141.1*
CS(=O)(=O)c1nc(-c2ccc(Br)cc2)cc(-c2ccccc2)c1C#N	-2.5	99.4	-2.7	2.3	102.5	0.96	/	/	/
OCC(O)/C=N/Nc1nc(N2CCCCC2)nc(N2CCCCC2)n1 (stereo not drawn)	-11.8	109.0	-7.0	2.6	105.6	0.93	/	/	/
CC(C)(C)n1nc2c(c1NC(=O)Cc1ccccc1)CS(=O)(=O)C2	0.9	102.9	1.4	1.5	98.6	1.04	/	/	/
CCC(C)(C(=O)NC1CCCC1)N(C(=O)c1cnccn1)c1ccccc1 (stereo not drawn)	-7.2	137.0*	-0.1	-40.4	100.1	1	116.8	99.7	103.2
O=C(OCC(=O)N1CCCCC1)c1cc(NS(=O)(=O)c2ccc(Cl)c([N+](=O)[O-])c2)ccc1O	9.1	101.7	10.6	0.2	90.5	0.78	/	/	/
Cc1ccc(Sc2cnn(-c3ccccc3)c(=O)c2Cl)cc1	-7.5	141.5*	2.3	-37.5	98.0	1.08	133.3*	104.5	98.2
CC1=C(C(=O)OCC2CCCO2)C(c2coc3ccccc3c2=O)C2=C(CCCC2=O)N1 (stereo not drawn)	10.4	142.8*	-7.5	-35.8	107.1	0.98	160.7*	101.7	108.4
CN1C(=O)CS/C1=N\NC(=O)COc1cccc2cccnc12	-3.2	101.8	0.0	-0.6	98.9	1	/	/	/
CC1=C(C(=O)OC2CCCC2)C(c2coc3ccccc3c2=O)C2=C(CCCC2=O)N1 (stereo not drawn)	4.2	136.9*	3.0	-37.2	98.8	1.15	125.3	95.5	92.2
CC(=O)Nc1sc(NC(=O)c2ccc(C)cc2)nc1-c1cccs1	-2.9	92.8	13.7	10.0	94.1	1.16	/	/	/
O=C(CN1CCN(Cc2ccccc2)CC1)c1c[nH]c2ccccc12	-10.6	137.8*	2.8	-41.7	97.4	1.04	123.3	99.9	98.1
SMILES	APP 5'UTR act	STAT3 act-1	STAT1 inh	STAT3 inh	STAT1 act-1	NF-kB neuron act	STAT3 act-2	NFkB act 2	STAT1 act-2
O=C(CSC1=NCCS1)Nc1ccc(F)cc1	-17.3	94.9	1.8	12.7	96.4	1.28	/	/	/
N/C(=N\OC(=O)c1cccc2ccccc12)c1ccc(Br)cc1	15.7	138.9*	2.9	-45.9	97.4	1.45	134.9*	107.2	106.0
O=C(Nc1cnc2ccccc2c1)N1CCOCC1	13.8	103.9	-12.7	0.7	111.6	1.69	/	/	/
CCCC(C(=O)NC1=NCCS1)c1ccccc1 (stereo not drawn)	1.3	100.2	10.4	4.7	91.7	1.11	/	/	/
CN(C)c1ccc(P(=O)(Nc2ccc([N+](=O)[O-])cc2)N2CCOCC2)c(NC(=O)c2cccs2)c1 (stereo not drawn)	-3.6	140.1*	-5.4	-54.5	105.0	0.8	149.0*	100.8	103.7
CC(=O)n1cc(C2C(=O)CCCC2=O)c2ccccc21	-4.0	140.1*	3.3	-42.2	97.0	0.96	118.3	99.5	97.0
CC(C)(C)n1nc2c(c1NC(=O)c1ccc(S(=O)(=O)N3CCCC3)cc1)CSC2	-2.6	152.0*	8.6	-62.9	92.1	0.91	144.9*	108.1	95.3
CN(C)c1ccc(P(=O)(Nc2ccccc2)N2CCOCC2)c(NC(=O)c2cccs2)c1 (stereo not drawn)	14.0	135.8*	-2.5	-42.9	102.2	1	140.0*	99.8	103.0
O=C(CSCc1cccc(Br)c1)NC1CC1	22.4	100.0	4.8	0.9	95.7	1.28	/	/	/
